A selection: hits, their analogues and other compounds. The true share with any hit is near 4.9%.
APP 5'UTR act – activators of APP 5'UTR luciferase reporter, primary screen, SH-SY5Y cells; SH-SY5Y APP 5'UTR luciferase reporter, luminescence; zero percent = DMSO vehicle wells; activation, % at 2 µM; 190,000 tested, 1% active;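 active = activation above a set limit, based on mean plus 3 SD of controls, cut at about 140% in these data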
STAT3 activator – IL-6 driven STAT3 reporter potentiators, primary screen, U3A cells, luciferase, luminescence, MLSCN library; IL-6 STAT3-luciferase reporter; 100% = signal with IL-6 EC80 alone; activation (% of control), % at 5.6 µM; 190,000 tested, 0.91% active;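 active = activation above the screen-wide mean of compound activation plus 3 SD, cut at about 130% in these data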;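 note: 0% = background luminescence of wells with medium and substrate only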
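System – human U3A cells carrying STAT3-luciferase construct · Probe or stimulus – Interleukin-6, 33 ng/mL · Schedule – compound 1 h, then IL-6 6 h at 37 °C · Signal – luminescence from STAT3-driven luciferase reporter · Evaluation – percent of IL-6-only median luminescence · Benchmarks – IL-6-only high control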
STAT3 blocker – IL-6 driven STAT3 reporter inhibitors, primary screen, U3A cells, luciferase, luminescence, MLSCN library. IL-6 STAT3-luciferase reporter; host cell line lacks STAT1. inhibition, % at 5.5 µM. 190,000 tested, 0.89% active;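 active = inhibition above the mean inhibition across all screened compounds plus 3 SD, cut at about 44% in these data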;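 note: 0% = DMSO only wells and 100% = 100 µM nifuroxazide control wells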
STAT1 act – STAT1 signaling activators, primary screen, cell-based, HTS, luciferase reporter; NIH 3T3 STAT1-luciferase reporter, IFN-gamma, luminescence; 100% = IFN-gamma alone, no compound; activation (% of control), % at 5.5 µM; 200,000 tested, 2.6% active; AID 932, 2007;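 active = activation above the screen-wide mean activation plus 3 SD, cut at about 130% in these data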;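 note: raw ratio to IFN-gamma control signal so 100% means no change and 0% no light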
STAT1 blocker – STAT1 signaling inhibitors, primary screen, cell-based, HTS, luciferase reporter. AID 920, 2007. 200,000 tested, 0.35% active. inhibition, % at 5.5 µM. NIH 3T3 STAT1-luciferase reporter, IFN-gamma, luminescence;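 active = inhibition above a set limit, the mean inhibition across all tested compounds plus 3 SD, cut at about 34% in these data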;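 note: 0% = IFN-gamma with DMSO and 100% = IFN-gamma with 300 µM nifuroxazide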
NF-kB neuron act – activators of NF-kB expression in neurons, primary screen, cell-based, HTS; human neuronal cells, NF-kB reporter expression; hits give high values; fold change at 12.5 µM; 190,000 tested, 1.6% active; AID 1239, 2008; in the data active = fold change above about 3.3
STAT1 activ conf – STAT1 signaling activators, confirmation, cell-based, HTS, luciferase reporter | shares compounds with STAT1 act | NIH 3T3 STAT1-luciferase reporter, IFN-gamma potentiation, luminescence; 100% = IFN-gamma EC80 alone, no compound | activation (% of control), % at 5.7 µM | 1,200 tested, 97% active;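 active = activation above a set limit carried over from the earlier primary STAT1 screen, cut at about 140% in these data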;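 note: simple ratio to median IFN-gamma plus DMSO wells so 0% means no light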
NFkB act STAT1ct – NF-kB reporter activators, TNF-alpha stimulated, counter-screen for STAT1 activator project, cell-based, HEK293T, luciferase luminescence; activation (% of control), % at 5.7 µM; 100% = TNF-alpha with vehicle only; 1,200 tested, 43% active; AID 1306, 2008; shares compounds with STAT1 act;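 active = activation above the mean of solvent-only control wells plus 3 SD, set per campaign, cut at about 130% in these data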;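 note: TNF-alpha given at a submaximal dose yielding about 80% of full reporter signal; values are well signal over median control so 100% means no change and 0% no light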
STAT3 act 2 – STAT3 reporter activation by STAT1 hits, confirmation, counter-screen for STAT1 activator project, U3A cells, luciferase, luminescence | shares compounds with STAT1 act | IL-6; cells lack STAT1; 100 = IL-6 alone, no compound effect | activation (% of control), % at 5.7 µM | 1,200 tested, 46% active | AID 1316, 2008;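 active = activation above the solvent-only control well mean plus 3 SD, set per plate batch, cut at about 110% in these data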;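 note: 0% = no luminescence and 100% = median IL-6 plus DMSO wells; higher means more STAT3 reporter activation so hits are non-selective activators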
* = called active by the depositor; . = no result shown.

SMILES | APP 5'UTR act | STAT3 activator | STAT3 blocker | STAT1 act | STAT1 blocker | NF-kB neuron act | STAT1 activ conf | NFkB act STAT1ct | STAT3 act 2
Cc1nc2cc(NC(=O)NCc3ccc4c(c3)OCO4)ccc2o1 | 0.0 | 95.3 | 11.0 | 91.1 | 9.7 | 0.85 | . | . | .
CC(=O)Nc1cccc(-c2csc(Nc3ccc(Cl)cn3)n2)c1 | 182.2* | 95.8 | 5.0 | 201.6* | -108.4 | 6.51* | 248.7* | 161.2* | 101.8
NS(=O)(=O)c1cccc(NC(=O)c2cc3ccccc3o2)c1 | 16.8 | 86.7 | 18.7 | 113.8 | -17.2 | 1.28 | . | . | .
CCCCC(=O)NS(=O)(=O)c1ccc(N=NN2CCOCC2)cc1 | -3.5 | 98.9 | 0.3 | 92.1 | 8.9 | 1.84 | . | . | .
CC(C)(C)c1ccc(OCC(=O)NNC(=S)NC(=O)c2ccccc2[N+](=O)[O-])c(Br)c1 | 6.1 | 111.5 | -19.3 | 101.9 | -2.1 | 1.55 | . | . | .
Cc1cc2nc(-c3ccc(SCC(=O)NC(C)C)nc3)[nH]c2cc1C | 56.5 | 106.4 | 1.4 | 128.3 | -29.8 | 1.87 | . | . | .
C=CCn1c(C)cc(C2=NNC(=Nc3ccc(C)cc3)SC2)c1C | 14.1 | 106.9 | -1.1 | 121.1 | -24.3 | 0.92 | . | . | .
CC(=O)Nc1ccc(N=Nc2ccccc2)cc1 | 111.3 | 107.8 | -5.0 | 152.2* | -59.0 | 5.31* | 187.5* | 131.4 | 107.2
COc1ccc2oc(=Nc3cccc(F)c3)c(C(N)=O)cc2c1 | 6.6 | 91.9 | 12.1 | 123.0 | -28.1 | 1.23 | . | . | .
O=C1c2ccccc2N2C(=O)c3ccccc3[C@H]2N1c1ccccc1 | 2.7 | 85.3 | 23.8 | 96.4 | 3.9 | 0.82 | . | . | .
Clc1ccccc1OCc1nc(-c2ccncc2)no1 | 193.9* | 102.1 | 0.6 | 161.9* | -67.3 | 4.09* | 184.2* | 130.8 | 116.5*
Cc1c(-c2nc(N)nc(Nc3ccccc3F)n2)oc2ccccc12 | 176.2* | 113.4 | -12.1 | 198.0* | -105.3 | 5.8* | 232.2* | 140.9* | 113.7*
Cc1nn(C)c(C)c1S(=O)(=O)NC1CCCC1 | 9.9 | 105.3 | -2.6 | 107.0 | -7.7 | 1.07 | . | . | .
COc1cccc2cc(C(C)OC(=O)Nc3ccc(C)cc3)oc12 (configuration not stated) | 4.7 | 96.6 | 13.9 | 101.0 | -2.9 | 0.93 | . | . | .
Cc1cc(C)cc(Nc2ncc3c(n2)CCCC3=O)c1 | 163.1* | 75.1 | 31.3 | 153.5* | -58.4 | 2.91 | 184.6* | 106.2 | 107.4
Cc1nc2cc(NC(=O)Nc3ccc(Br)cc3)ccc2o1 | 154.3* | 98.3 | 8.3 | 162.2* | -71.0 | 2.92 | 208.6* | 134.9* | 102.7
CCOC(=O)c1c(C)[nH]c(N=Nc2cccc(OC)c2)c1C | 253.3* | 89.1 | 19.1 | 198.4* | -108.2 | 1.19 | 235.3* | 143.7* | 102.7
C(=N\N=C\c1cccs1)/c1cccs1 | 90.9 | 86.5 | 20.3 | 166.8* | -77.1 | 3.28 | 189.1* | 128.4 | 105.9
O=C(Oc1ccc(-c2cnc3ccccc3n2)cc1)c1ccco1 | 79.8 | 66.3 | 40.5 | 155.1* | -60.2 | 2.66 | 189.9* | 103.1 | 102.2
O=C(c1ccc(Cl)cc1)N1CCC(O)(CSc2ccc(Cl)cc2Cl)CC1 | . | 101.2 | 4.3 | 101.6 | -1.8 | 1.02 | . | . | .
C/C(=N\NC(=O)c1ccc(Br)cc1)c1ccccc1 | 96.8 | 82.1 | 24.2 | 158.7* | -63.8 | 5.69* | 194.9* | 128.0 | 109.5

Screening results as filed in PubChem.
